RORa inhibitor = blocks the human nuclear receptor RORA | P35398 | CHO-K1 Gal4-RORA LBD luciferase reporter, luminescence | hit rate 0.43% among 65,000 | inhibition, % at 10 µM;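 active means inhibition above the mean of all tested compounds plus 3 SD, cut at about 52% in these data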;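 further: 0% = RORA-transfected cells with DMSO and 100% = mock-transfected cells lacking RORA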
Target sequence (P35398 whole entry, looked up, the tested form may be a part): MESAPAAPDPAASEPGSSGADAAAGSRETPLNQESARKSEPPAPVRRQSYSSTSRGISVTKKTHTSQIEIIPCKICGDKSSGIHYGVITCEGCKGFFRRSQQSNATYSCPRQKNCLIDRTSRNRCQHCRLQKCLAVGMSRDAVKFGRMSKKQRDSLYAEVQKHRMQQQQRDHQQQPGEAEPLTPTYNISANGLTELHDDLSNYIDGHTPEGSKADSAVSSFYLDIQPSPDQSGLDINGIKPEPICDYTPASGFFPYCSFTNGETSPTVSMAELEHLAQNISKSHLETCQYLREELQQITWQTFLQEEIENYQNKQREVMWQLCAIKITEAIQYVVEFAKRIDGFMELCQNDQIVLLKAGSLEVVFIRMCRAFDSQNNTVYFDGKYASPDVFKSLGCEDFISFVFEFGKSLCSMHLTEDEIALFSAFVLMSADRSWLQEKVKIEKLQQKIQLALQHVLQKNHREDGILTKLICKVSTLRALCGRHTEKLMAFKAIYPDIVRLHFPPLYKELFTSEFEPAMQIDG
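Material: transiently transfected CHO-K1 cells, Gal4-DBD/human RORA-LBD fusion plus 5xGal4-luciferase reporter; doses: single concentration per compound, 10 µM final; incubation: 20 h at 37 °C; detection: luminescence from basal luciferase reporter expression; read-out: % inhibition of basal luciferase versus +RORA/-RORA DMSO controls; replication: tested once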
Numbers without * were called inactive. Many of the other results were omitted from the sample, so hits are more common in it than they were.

For Cc1ccc(S(=O)(=O)N(C)CCCC(=O)N2CCN(c3ccccn3)CC2)cc1 the results were RORa inhibitor 13.3.
CC(C)c1cccc(C(C)C)c1OCCn1ccnc1 was read as RORa inhibitor 19.7.
COc1ccc(C2NCc3ccc4c(c3-n3cccc32)OCO4)cc1O (stereo not given) was read as RORa inhibitor -49.5.
`O=C(C1CCCO1)N1CCC2(CC1)OCCO2` (stereo not given) gave RORa inhibitor 16.0.
Screening CCn1nc(-c2ccccc2)nc2c(=O)n(C)c(=O)nc1-2 returned RORa inhibitor 93.1*.
For CC(C(=O)N1CCC2(CC1)OCCO2)C1Sc2ccccc2NC1=O (stereo not given) the results were RORa inhibitor 10.5.
For CC[C@@H]1C(=O)OC[C@@H]1Cc1cncn1C the results were RORa inhibitor 8.7.
`CC1=NOC2(C)Nc3ncnn3C(c3ccccc3)C12` (stereo not given) gave RORa inhibitor 14.5.
O=C(C1CC(c2ccc(Cl)c(Cl)c2)=NO1)N1CCC2(CC1)OCCO2 (stereo not given) was read as RORa inhibitor -73.2.
Screening C[C@H]1CCC/C=C/C2C[C@H](O)CC2[C@H](O)/C=C/C(=O)O1 (stereo not given in full) returned RORa inhibitor 83.7*.

From PubChem
